Bioassay records as filed in PubChem.
This is a sample that favours compounds with a hit; in the whole collection about 1.5% have one here.
S100A4 inh HTS: blocks human S100A4 binding to myosin IIA peptide | P26447 | S100A4/TAMRA-MyoIIA peptide fluorescence polarization | inhibition, % at 10.7 µM | 360,000 compounds, 0.14% hits | AID 652163;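 active = mean inhibition of at least 70% across replicates, with every replicate also reaching that level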
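Test system – S100A4 monomer (human) · Compound – single-point compound testing · Schedule – 5 min incubation before reading · Probe or stimulus – TAMRA-labelled myosin IIA heavy-chain peptide probe, 5 nM · Benchmarks – neutral control DMSO, positive control TFP · Medium – Calcium-containing HEPES buffer, pH 7.2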
GSIS activator: primary screen for activators of insulin secretion dependent on glucose, INS-1E cells, GLuc reporter luminescence; INS-1E GLuc reporter insulin secretion, 2-3 h; activation, % at 16.6 µM; 370,000 compounds, 0.61% hits; AID 743287;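 active = lowest replicate activation of at least 40%, so every replicate reaches that level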;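 note: 0% = median of neutral control wells and 100% = median of IBMX positive control wells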
AF4-AF9 inh: MLL-AF4/AF9 protein interaction inhibition; AID 651704; AlphaScreen, biotin-AF4 peptide binding to FLAG-AF9; 350,000 compounds, 0.47% hits; inhibition, % at 10 µM; P42568;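 active = every replicate reaching a set inhibition limit, whatever the replicate mean, cut at about 25% in these data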;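 note: 0% = plate neutral control median and 100% = total signal loss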
ERAP1 inh: ERAP1 (human) enzyme inhibition. Q9NZ08. recombinant ERAP1, Leu-AMC fluorescence, 60 min. inhibition, % at 10.7 µM. 340,000 compounds, 0.15% hits. AID 652197;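 active = mean replicate inhibition of at least 30%, or all replicates individually reaching that 30% level; inactive = mean below 30% and not every replicate reaching it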;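 note: 0% = neutral control wells and 100% = L-leucinethiol positive control wells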
Target sequence (Q9NZ08 whole entry, looked up): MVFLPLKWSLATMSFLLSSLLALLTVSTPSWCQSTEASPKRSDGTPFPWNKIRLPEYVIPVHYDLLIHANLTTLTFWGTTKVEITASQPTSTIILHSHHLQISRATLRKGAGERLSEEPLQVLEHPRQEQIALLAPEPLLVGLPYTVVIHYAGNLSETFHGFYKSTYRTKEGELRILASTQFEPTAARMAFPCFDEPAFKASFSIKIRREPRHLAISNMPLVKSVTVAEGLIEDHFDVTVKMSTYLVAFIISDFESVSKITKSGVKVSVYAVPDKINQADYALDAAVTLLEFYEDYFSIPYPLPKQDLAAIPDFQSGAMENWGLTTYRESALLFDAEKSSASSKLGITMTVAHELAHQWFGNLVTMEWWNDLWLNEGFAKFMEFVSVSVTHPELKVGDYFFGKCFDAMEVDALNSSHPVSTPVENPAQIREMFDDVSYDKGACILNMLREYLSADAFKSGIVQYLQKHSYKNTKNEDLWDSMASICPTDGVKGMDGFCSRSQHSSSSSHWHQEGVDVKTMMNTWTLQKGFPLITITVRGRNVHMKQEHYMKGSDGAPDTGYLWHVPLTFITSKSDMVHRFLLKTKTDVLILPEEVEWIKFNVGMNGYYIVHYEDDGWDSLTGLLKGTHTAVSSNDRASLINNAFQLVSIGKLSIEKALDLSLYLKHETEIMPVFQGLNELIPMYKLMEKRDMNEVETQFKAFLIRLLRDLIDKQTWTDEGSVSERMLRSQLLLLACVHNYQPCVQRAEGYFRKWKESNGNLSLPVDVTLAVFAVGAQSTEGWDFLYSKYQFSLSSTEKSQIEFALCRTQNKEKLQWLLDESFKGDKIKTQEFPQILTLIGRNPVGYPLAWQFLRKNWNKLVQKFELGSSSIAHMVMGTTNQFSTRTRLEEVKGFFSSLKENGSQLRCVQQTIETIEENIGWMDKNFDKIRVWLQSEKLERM
RAD52 inh: RAD52 (human) annealing inhibition; recombinant RAD52 DNA annealing, FRET fluorescence; inhibition, % at 18.7 µM; P43351; 360,000 compounds, 0.46% hits;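 active = every replicate showing at least 50% inhibition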
The depositor's hits bear a star; ! = not active in a repeat.

Cc1nc2ccccc2c2oc(C(=O)N3CCCC(C)C3)cc12 (stereo not given) was read as S100A4 inh HTS 8, GSIS activator 46*, AF4-AF9 inh -2, ERAP1 inh 1 and RAD52 inh -10.
Screening C[C@@H]1CN([C@@H](C)CO)C(=O)c2cc(NC(=O)Nc3ccc(F)cc3)ccc2O[C@@H](C)CCCCO[C@H]1CN(C)C(=O)CCCN(C)C returned S100A4 inh HTS -2, GSIS activator 36, AF4-AF9 inh -4, ERAP1 inh -7 and RAD52 inh 51*.
Screening CC(C)Cc1nn2c(=O)cc(COc3ccc(NC(=O)c4ccco4)cc3)nc2s1 returned S100A4 inh HTS 7, GSIS activator 47*, AF4-AF9 inh -7, ERAP1 inh 0 and RAD52 inh -16.
CC1N(C)c2cc(NC(=O)c3ccco3)ccc2C1(C)C (stereo not given) was read as S100A4 inh HTS 180*, GSIS activator -8, AF4-AF9 inh inconclusive, ERAP1 inh 1 and RAD52 inh -61.
Screening Cc1ccsc1/C=N/N1CCN(c2ccccc2)CC1 returned S100A4 inh HTS 0, GSIS activator 27, AF4-AF9 inh 10, ERAP1 inh 0 and RAD52 inh -12.
For COC(=O)CCSCC(=O)Nc1nnc(C)s1 the results were S100A4 inh HTS 0, GSIS activator 4, AF4-AF9 inh 27*, ERAP1 inh 4 and RAD52 inh -9.
Screening C=CCN(Cc1ccc(OC)c(OC)c1)C(=O)N1CCOCC1 returned S100A4 inh HTS 24, GSIS activator 53*, AF4-AF9 inh 0, ERAP1 inh -3 and RAD52 inh -6.
Screening O=C(NCC[C@H]1CC[C@H](NS(=O)(=O)c2ccc(Cl)cc2)[C@@H](CO)O1)Nc1ccc(F)cc1 returned S100A4 inh HTS 2, GSIS activator -8, AF4-AF9 inh 27*, ERAP1 inh 4 and RAD52 inh 40.
For CC=Cc1ccc2n(c1=O)C[C@H]1[C@H](CO)[C@@H](C(=O)NCC3CC3)[C@@H]2N1Cc1cccnc1 (mixture of isomers) the results were S100A4 inh HTS 122*, GSIS activator -2, AF4-AF9 inh -4, ERAP1 inh 3 and RAD52 inh -8.
For Cc1cccc(-n2nnnc2SCC(=O)NCC2(N3CCOCC3)CCCCC2)c1C the results were S100A4 inh HTS -2, GSIS activator -9, AF4-AF9 inh 1, ERAP1 inh -5 and RAD52 inh -25.
`COc1ccc2c3c(n(C)c2c1)[C@H](CO)N(Cc1ccc2c(c1)OCO2)CC31CN(C)C1` gave GSIS activator 8.
Screening Cc1ccc(OCC(=O)Nc2ccc(S(=O)(=O)N(C)C3CCN(C)CC3)cc2)c(C)c1 returned S100A4 inh HTS -4, GSIS activator -2, AF4-AF9 inh 5, ERAP1 inh 90* and RAD52 inh 22.
`CO[C@@H]1CN(C)C(=O)c2cc(NC(=O)Nc3ccccc3)ccc2OC[C@H](C)N(C(C)=O)C[C@@H]1C` gave S100A4 inh HTS 4, GSIS activator 10, AF4-AF9 inh 4, ERAP1 inh 3 and RAD52 inh 12.
For C#CCOCCOCCOCCNc1nc(N2CCN(C(=O)Cn3cc(CCCCN)nn3)CC2)nc(N2CCN(C(=O)Cn3cc(CC(C)O)nn3)CC2)n1 (stereo not given) the results were S100A4 inh HTS 8, GSIS activator 17, ERAP1 inh -9 and RAD52 inh -4.
`CCCNC(=O)N1CC2(CCN(C(=O)COC)CC2)c2c(n(C)c3cc(OC)ccc23)[C@@H]1CO` gave GSIS activator -7 and AF4-AF9 inh 1.
`CO[C@H]1CN(C)C(=O)c2ccc(NC(=O)Nc3cc(F)ccc3F)cc2OC[C@H](C)N(C(=O)c2cnccn2)C[C@@H]1C` gave GSIS activator -17, AF4-AF9 inh -4 and RAD52 inh 2.
CCCOP(=O)(c1ccccc1)c1ccccc1 was read as S100A4 inh HTS 4, GSIS activator 5, AF4-AF9 inh 0, ERAP1 inh -4 and RAD52 inh -19.
`CNc1nc(Cl)nc2c1ncn2-c1ccccc1` gave S100A4 inh HTS -2, GSIS activator 87*, AF4-AF9 inh 4, ERAP1 inh -1 and RAD52 inh -14.
Screening NC(=O)/C=C/C(=O)Nc1ccc(Cl)cc1 returned S100A4 inh HTS 15, GSIS activator -14, AF4-AF9 inh 3, ERAP1 inh 4 and RAD52 inh 2.
`CC(=O)Cc1nsc(NC(=O)c2ccc(Br)o2)n1` gave S100A4 inh HTS 2, GSIS activator 4, AF4-AF9 inh -3, ERAP1 inh -1 and RAD52 inh -11.
Screening Cc1ccc(C)c(S(=O)(=O)Nc2ccc(C(=O)N3CCC3)cc2)c1 returned S100A4 inh HTS 4, GSIS activator 43*, AF4-AF9 inh -2, ERAP1 inh 1 and RAD52 inh -7.
`Cc1ccc(-c2ccc(C3[C@H]4CNC[C@@H]3N4S(=O)(=O)c3cccc(C)c3)cc2)cc1` (stereo not given in full) gave S100A4 inh HTS -8, GSIS activator -4, AF4-AF9 inh -2, ERAP1 inh 1 and RAD52 inh 54*!.
Screening CC1(C)CCCC(C)(C)N1CC(O)COCCOc1ccc(Br)cc1 (stereo not given) returned GSIS activator 51*.
COC(=O)c1cc(=O)n(C2CC2)c(=NC2CC2)s1 was read as GSIS activator 76*.
`Cn1nnnc1Sc1ncnc2scc(-c3ccc(F)cc3)c12` gave GSIS activator 61*.
`COc1cc(/C=N/NC(=O)CNC(=O)c2cccs2)ccc1O` gave S100A4 inh HTS -4, GSIS activator 46*, AF4-AF9 inh 0, ERAP1 inh 0 and RAD52 inh -12.
For CN1CCN(c2ccc(-c3cc(NC=O)c4ncc(-c5ccc(F)cc5)n4c3)cc2)CC1 the results were S100A4 inh HTS -4, GSIS activator 6, AF4-AF9 inh 38*, ERAP1 inh 0 and RAD52 inh 21.
Screening O=C(O)[C@@H]1[C@@H](CO)[C@@H]2Cn3c(ccc(-c4cncnc4)c3=O)[C@@H]2N1C(=O)C1CCCC1 returned S100A4 inh HTS -1, GSIS activator 6, AF4-AF9 inh -3, ERAP1 inh -1 and RAD52 inh -4.
Screening CN1C[C@@H]2[C@H](c3ccccc31)[C@H](CO)N2Cc1ccccc1F returned S100A4 inh HTS 5, GSIS activator 22, AF4-AF9 inh -3, ERAP1 inh 0 and RAD52 inh -11.
O=C(C[C@H]1CC[C@@H]2[C@H](COC[C@@H](O)CN2C(=O)Nc2ccc(F)cc2)O1)NCCc1ccccc1 was read as S100A4 inh HTS 106*, GSIS activator -6, AF4-AF9 inh 0, ERAP1 inh -8 and RAD52 inh 0.
For COc1cc2ccccc2cc1C(=O)Nc1ccc2oc(=O)ccc2c1 the results were S100A4 inh HTS 1, GSIS activator 156*, AF4-AF9 inh 1, ERAP1 inh 1 and RAD52 inh -11.
`O=C(NCCCN1CCOCC1)c1ccc(/C=C2\Oc3ccccc3N(Cc3ccccc3F)C2=O)cc1` gave S100A4 inh HTS -17, GSIS activator 10, AF4-AF9 inh -2, ERAP1 inh 4 and RAD52 inh -11.
For C[C@@H]1CN([C@H](C)CO)C(=O)c2cccc(NC(=O)c3nc4ccccc4s3)c2O[C@H]1CN(C)C(=O)Nc1cccc2ccccc12 the results were GSIS activator -6.
